Measured values: ChEMBL document CHEMBL3751694, “1-Piperazinylphthalazines as potential VEGFR-2 inhibitors and anticancer agents: Synthesis and in vitro biological evaluation” (Eur J Med Chem, 2016)

Legend:
Format in all cases: functional
[1] = Growth inhibition of human BT549 cells at 10 uM after 48 hrs by SRB method; settings: BT-549, 48 h, read-out: GI
In short: (§1)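 NCI 56-line primary screen at a single 10^-5 M concentration. Cells grown in RPMI 1640 with 5% FBS and 2 mM L-glutamine, plated at 5000–40,000 cells/well, then preincubated for 24 h. Exposure was 48 h at 37 °C and 5% CO2. Adherent cells were fixed with cold TCA at 10% final, suspension cells at 16%. Staining used 0.4% SRB, read at 515 nm. Results are % growth inhibition relative to control.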

MCF7 = test: Growth inhibition of human MCF7 cells at 10 uM after 48 hrs by SRB method; settings: MCF7, 48 h, read-out: GI; in short: as §1
[2] = Growth inhibition of human PC3 cells at 10 uM after 48 hrs by SRB method; settings: PC-3, 48 h, read-out: GI; in short: as §1
[3] = Growth inhibition of human UO31 cells at 10 uM after 48 hrs by SRB method; settings: UO-31, 48 h, read-out: GI
In short: (§2)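 NCI 56-line screen, single-dose primary assay at 10^-5 M. Cells grown in RPMI 1640 with 5% FBS and 2 mM L-glutamine, plated at 5000–40,000 cells/well and held 24 h at 37 °C, 5% CO2 before drug addition. Compound was given from DMSO stock, exposure 48 h, then TCA fixation and SRB staining with absorbance at 515 nm. % growth is taken relative to time-zero and untreated controls.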

[4] = Growth inhibition of human TK10 cells at 10 uM after 48 hrs by SRB method; settings: TK-10, 48 h, read-out: GI; in short: as §2
SN12C = test: Growth inhibition of human SN12C cells at 10 uM after 48 hrs by SRB method; settings: read-out: GI; in short: as §1
ACHN = test: Growth inhibition of human ACHN cells at 10 uM after 48 hrs by SRB method; settings: read-out: GI; in short: as §1
A498 = test: Growth inhibition of human A498 cells at 10 uM after 48 hrs by SRB method; settings: A498, 48 h, read-out: GI; in short: as §1
NCI/ADR-RES = test: Growth inhibition of human NCI/ADR-RES cells at 10 uM after 48 hrs by SRB method; settings: read-out: GI; in short: as §1
[5] = Growth inhibition of human OVCAR8 cells at 10 uM after 48 hrs by SRB method; settings: OVCAR-8, 48 h, read-out: GI; in short: as §1
[6] = Growth inhibition of human UACC62 cells at 10 uM after 48 hrs by SRB method; settings: UACC-62, 48 h, read-out: GI; in short: as §2
[7] = Growth inhibition of human UACC257 cells at 10 uM after 48 hrs by SRB method; settings: UACC-257, 48 h, read-out: GI; in short: as §2
SK-MEL-5 = test: Growth inhibition of human SK-MEL-5 cells at 10 uM after 48 hrs by SRB method; settings: SK-MEL-5, 48 h, read-out: GI; in short: as §1
SK-MEL-2 = test: Growth inhibition of human SK-MEL-2 cells at 10 uM after 48 hrs by SRB method; settings: SK-MEL-2, 48 h, read-out: GI; in short: as §1
M14 = test: Growth inhibition of human M14 cells at 10 uM after 48 hrs by SRB method; settings: M14, 48 h, read-out: GI; in short: as §1
HT-29 = test: Growth inhibition of human HT-29 cells at 10 uM after 48 hrs by SRB method; settings: HT-29, 48 h, read-out: GI; in short: as §1
[8] = Growth inhibition of human HCT15 cells at 10 uM after 48 hrs by SRB method; settings: HCT-15, 48 h, read-out: GI; in short: as §1
[9] = Growth inhibition of human HCT116 cells at 10 uM after 48 hrs by SRB method; settings: HCT-116, 48 h, read-out: GI; in short: as §1
[10] = Growth inhibition of human COLO205 cells at 10 uM after 48 hrs by SRB method; settings: COLO 205, 48 h, read-out: GI; in short: as §1
NCI-H522 = test: Growth inhibition of human NCI-H522 cells at 10 uM after 48 hrs by SRB method; settings: NCI-H522, 48 h, read-out: GI; in short: as §1
NCI-H460 = test: Growth inhibition of human NCI-H460 cells at 10 uM after 48 hrs by SRB method; settings: NCI-H460, 48 h, read-out: GI; in short: as §1
NCI-H226 = test: Growth inhibition of human NCI-H226 cells at 10 uM after 48 hrs by SRB method; settings: NCI-H226, 48 h, read-out: GI; in short: as §1
[11] = Growth inhibition of human HOP92 cells at 10 uM after 48 hrs by SRB method; settings: HOP-92, 48 h, read-out: GI; in short: as §1
A549 = test: Growth inhibition of human A549 cells at 10 uM after 48 hrs by SRB method; settings: A549, 48 h, read-out: GI; in short: as §1
SR = test: Growth inhibition of human SR cells at 10 uM after 48 hrs by SRB method; settings: read-out: GI; in short: as §1
[12] = Growth inhibition of human […] cells at 10 uM after 48 hrs by SRB method; settings: read-out: GI; in short: as §1
[13] = Growth inhibition of human MOLT4 cells at 10 uM after 48 hrs by SRB method; settings: MOLT-4, 48 h, read-out: GI; in short: as §1
K562 = test: Growth inhibition of human K562 cells at 10 uM after 48 hrs by SRB method; settings: K562, 48 h, read-out: GI; in short: as §1
[14] = Growth inhibition of human HL-60(TB) cells at 10 uM after 48 hrs by SRB method; settings: HL-60, 48 h, read-out: GI
In short: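 NCI single-dose primary screen at 10^-5 M, 48 h exposure. Cells grown in RPMI 1640 with 5% FBS and 2 mM L-glutamine. Suspension cells fixed in situ with TCA (final 16%), stained with SRB, absorbance read at 515 nm. Percent growth inhibition calculated against time-zero and untreated control plates.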

CCRF-CEM = test: Growth inhibition of human CCRF-CEM cells at 10 uM after 48 hrs by SRB method; settings: read-out: GI; in short: as §1
T47D = test: Growth inhibition of human T47D cells at 10 uM after 48 hrs by SRB method; settings: read-out: GI; in short: as §2
MDA-MB-468 = test: Growth inhibition of human MDA-MB-468 cells at 10 uM after 48 hrs by SRB method; settings: MDA-MB-468, 48 h, read-out: GI; in short: as §1
MDA-MB-231 = test: Growth inhibition of human MDA-MB-231 cells at 10 uM after 48 hrs by SRB method; settings: MDA-MB-231, 48 h, read-out: GI; in short: as §1
[15] = Growth inhibition of human Caki1 cells at 10 uM after 48 hrs by SRB method; settings: CAKI-1, 48 h, read-out: GI; in short: as §1
786-0 = test: Growth inhibition of human 786-0 cells at 10 uM after 48 hrs by SRB method; settings: 786-0, 48 h, read-out: GI; in short: as §1
[16] = Growth inhibition of human OVCAR4 cells at 10 uM after 48 hrs by SRB method; settings: OVCAR-4, 48 h, read-out: GI; in short: as §1
[17] = Growth inhibition of human OVCAR3 cells at 10 uM after 48 hrs by SRB method; settings: OVCAR-3, 48 h, read-out: GI; in short: as §1
MDA-MB-435 = test: Growth inhibition of human MDA-MB-435 cells at 10 uM after 48 hrs by SRB method; settings: MDA-MB-435, 48 h, read-out: GI; in short: as §1
[18] = Growth inhibition of human SF295 cells at 10 uM after 48 hrs by SRB method; settings: SF-295, 48 h, read-out: GI; in short: as §1
[19] = Growth inhibition of human SF268 cells at 10 uM after 48 hrs by SRB method; settings: SF-268, 48 h, read-out: GI; in short: as §1
KM12 = test: Growth inhibition of human KM12 cells at 10 uM after 48 hrs by SRB method; settings: KM12, 48 h, read-out: GI; in short: as §1

## O=C(CN1CCN(c2nnc(-c3ccccc3)c3ccccc23)CC1)Nc1nc(-c2ccccc2)cs1
[1]
  inhibition of growth at 10 µM: 40%
MCF7
  inhibition of growth at 10 µM: 53%
[2]
  inhibition of growth at 10 µM: 62%
[3]
  inhibition of growth at 10 µM: 90%
[4]
  inhibition of growth at 10 µM: 30%
SN12C
  inhibition of growth at 10 µM: 32%
ACHN
  inhibition of growth at 10 µM: 31%
A498
  inhibition of growth at 10 µM: 54%
NCI/ADR-RES
  inhibition of growth at 10 µM: 45%
[5]
  inhibition of growth at 10 µM: 44%
[6]
  inhibition of growth at 10 µM: 44%
[7]
  inhibition of growth at 10 µM: 48%
SK-MEL-5
  inhibition of growth at 10 µM: 77%
SK-MEL-2
  inhibition of growth at 10 µM: 40%
M14
  inhibition of growth at 10 µM: 44%
HT-29
  inhibition of growth at 10 µM: 34%
[8]
  inhibition of growth at 10 µM: 51%
[9]
  inhibition of growth at 10 µM: 38%
[10]
  inhibition of growth at 10 µM: 54%
NCI-H522
  inhibition of growth at 10 µM: 58%
NCI-H460
  inhibition of growth at 10 µM: 45%
NCI-H226
  inhibition of growth at 10 µM: 38%
[11]
  inhibition of growth at 10 µM: 47%
A549
  inhibition of growth at 10 µM: 48%
SR
  inhibition of growth at 10 µM: 57%
[12]
  inhibition of growth at 10 µM: 56%
[13]
  inhibition of growth at 10 µM: 70%
K562
  inhibition of growth at 10 µM: 50%
[14]
  inhibition of growth at 10 µM: 50%
CCRF-CEM
  inhibition of growth at 10 µM: 53%
T47D
  inhibition of growth at 10 µM: 85%
MDA-MB-468
  inhibition of growth at 10 µM: 59%
MDA-MB-231
  inhibition of growth at 10 µM: 38%

## O=C(CN1CCN(c2nnc(-c3ccccc3)c3ccccc23)CC1)Nc1nc(-c2ccc(Cl)cc2)cs1
MCF7
  inhibition of growth at 10 µM: 44%
[2]
  inhibition of growth at 10 µM: 56%
[3]
  inhibition of growth at 10 µM: 50%
[4]
  inhibition of growth at 10 µM: 41%
SN12C
  inhibition of growth at 10 µM: 30%
[15]
  inhibition of growth at 10 µM: 41%
A498
  inhibition of growth at 10 µM: 52%
786-0
  inhibition of growth at 10 µM: 30%
NCI/ADR-RES
  inhibition of growth at 10 µM: 39%
[5]
  inhibition of growth at 10 µM: 37%
[16]
  inhibition of growth at 10 µM: 30%
[17]
  inhibition of growth at 10 µM: 31%
[6]
  inhibition of growth at 10 µM: 36%
[7]
  inhibition of growth at 10 µM: 45%
SK-MEL-5
  inhibition of growth at 10 µM: 56%
SK-MEL-2
  inhibition of growth at 10 µM: 31%
MDA-MB-435
  inhibition of growth at 10 µM: 31%
[18]
  inhibition of growth at 10 µM: 38%
[19]
  inhibition of growth at 10 µM: 32%
HT-29
  inhibition of growth at 10 µM: 32%
[9]
  inhibition of growth at 10 µM: 38%
[10]
  inhibition of growth at 10 µM: 32%
NCI-H522
  inhibition of growth at 10 µM: 47%
NCI-H226
  inhibition of growth at 10 µM: 31%
[11]
  inhibition of growth at 10 µM: 31%
A549
  inhibition of growth at 10 µM: 45%
SR
  inhibition of growth at 10 µM: 53%
[12]
  inhibition of growth at 10 µM: 58%
[13]
  inhibition of growth at 10 µM: 64%
K562
  inhibition of growth at 10 µM: 60%
[14]
  inhibition of growth at 10 µM: 45%
CCRF-CEM
  inhibition of growth at 10 µM: 38%
T47D
  inhibition of growth at 10 µM: 65%
MDA-MB-468
  inhibition of growth at 10 µM: 66%

## CCOC(=O)c1sc(NC(=O)CN2CCN(c3nnc(-c4ccccc4)c4ccccc34)CC2)nc1C
[1]
  inhibition of growth at 10 µM: 33%
[2]
  inhibition of growth at 10 µM: 57%
[3]
  inhibition of growth at 10 µM: 46%
[4]
  inhibition of growth at 10 µM: 36%
[15]
  inhibition of growth at 10 µM: 35%
A498
  inhibition of growth at 10 µM: 37%
786-0
  inhibition of growth at 10 µM: 31%
[5]
  inhibition of growth at 10 µM: 33%
[6]
  inhibition of growth at 10 µM: 34%
SK-MEL-5
  inhibition of growth at 10 µM: 33%
M14
  inhibition of growth at 10 µM: 32%
[19]
  inhibition of growth at 10 µM: 32%
KM12
  inhibition of growth at 10 µM: 30%
HT-29
  inhibition of growth at 10 µM: 50%
[8]
  inhibition of growth at 10 µM: 44%
[10]
  inhibition of growth at 10 µM: 34%
NCI-H522
  inhibition of growth at 10 µM: 64%
[11]
  inhibition of growth at 10 µM: 38%
A549
  inhibition of growth at 10 µM: 33%
SR
  inhibition of growth at 10 µM: 64%
[12]
  inhibition of growth at 10 µM: 53%
[13]
  inhibition of growth at 10 µM: 59%
K562
  inhibition of growth at 10 µM: 34%
[14]
  inhibition of growth at 10 µM: 43%
CCRF-CEM
  inhibition of growth at 10 µM: 34%
T47D
  inhibition of growth at 10 µM: 68%
MDA-MB-468
  inhibition of growth at 10 µM: 49%
MDA-MB-231
  inhibition of growth at 10 µM: 49%
